# Screening data deposited in PubChem BioAssay by Broad Institute.
# Sampled rows, rich in hits. Any-hit rate of the full collection: about 2.9%.
# HIV Env fusion: inhibitors of HIV-1 Env-driven cell-cell fusion, primary screen, HeLa-JRFL effector, CEM21 target cells, luciferase | inhibition, % at 12.3 µM | 360,000 compounds, 1.1% hits | AID 651610, 2012;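 active means mean replicate inhibition score of at least 50 and every replicate individually at or above 50; inconclusive means only one of the two criteria met; inactive means mean below 50 and not all replicates reaching 50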;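 further: 0% = plate neutral controls and 100% = maraviroc near 300 nM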
# GSIS activator: GLuc luminescence reporter in INS-1E cells, primary screen for activators of glucose-dependent secretion of insulin; INS-1E GLuc reporter insulin secretion, 2-3 h; 370,000 compounds, 0.61% hits; activation, % at 16.6 µM; AID 743287, 2014;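 active means lowest replicate activation of at least 40%, so every replicate reaches that level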;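 further: 0% = median of neutral control wells and 100% = median of IBMX positive control wells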
# dFosB activator: activators of delta FosB homodimer, primary screen, biochemical, fluorescence polarization, TAMRA-CDK5 oligo, single point. Protein FosB (Mus musculus), P13346. purified delta FosB; percent of positive-control signal above neutral wells. activation, % at 25 µM. 340,000 compounds, 0.99% hits. AID 493131, 2011;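 active means mean activation above about 17%, with every replicate also reaching it, limit read from the data, passing the limit was not always enough; inconclusive means only one of the two conditions met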
# PAX8 inh HTS: inhibitors of PAX8-driven TPO luciferase reporter, primary screen, RMG-I cells, single concentration; SteadyGlo, 24 h; inhibition, % at 12.6 µM; 360,000 compounds, 1.2% hits; AID 652154, 2013;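 active means mean replicate inhibition at least 60% with every replicate also reaching 60%; inconclusive means only one of the two criteria is met; inactive means mean below 60% and not all replicates reaching 60%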;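 further: luciferase light reporting Pax8 driven TPO promoter activity; plate controls were median of neutral control wells for no effect and mitoxantrone controls for full effect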
# CDK5 inh: inhibitors of human CDK5/p35 kinase, primary screen, biochemical, single concentration; Cyclin-dependent kinase 5 (Homo sapiens) + Cyclin-dependent kinase 5 activator 1 (Homo …; Recombinant CDK5/p35, ADP-Glo luminescence, 60 min; inhibition, % at 10 µM; 330,000 compounds, 0.01% hits;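 active means highest replicate inhibition of at least 50% and at least 75% of replicates reaching 50%; inconclusive means only one of the two criteria met; inactive means both criteria failed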;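 further: plate controls were DMSO neutral control for no effect and GW8510 at 10 µM for full effect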
# Target sequence (Q00535 whole entry, looked up): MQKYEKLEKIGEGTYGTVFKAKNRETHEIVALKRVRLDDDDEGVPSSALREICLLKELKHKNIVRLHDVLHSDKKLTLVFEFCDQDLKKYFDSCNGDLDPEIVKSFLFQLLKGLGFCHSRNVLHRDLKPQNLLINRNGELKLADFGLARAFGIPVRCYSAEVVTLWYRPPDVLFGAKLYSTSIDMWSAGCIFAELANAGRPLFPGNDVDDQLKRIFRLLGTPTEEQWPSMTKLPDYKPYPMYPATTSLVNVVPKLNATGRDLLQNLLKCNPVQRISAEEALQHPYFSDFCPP
# Target sequence (Q15078 whole entry, looked up): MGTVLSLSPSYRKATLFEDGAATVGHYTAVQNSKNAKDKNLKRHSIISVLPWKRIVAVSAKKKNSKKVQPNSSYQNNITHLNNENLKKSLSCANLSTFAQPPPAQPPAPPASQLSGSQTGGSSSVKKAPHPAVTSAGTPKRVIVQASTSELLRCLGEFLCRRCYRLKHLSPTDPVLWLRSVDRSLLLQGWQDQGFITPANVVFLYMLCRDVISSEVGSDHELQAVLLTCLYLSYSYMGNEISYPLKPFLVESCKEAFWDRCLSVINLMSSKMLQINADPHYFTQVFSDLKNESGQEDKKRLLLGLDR
# Cneo AK release: Cryptococcus neoformans cell lysis inducers, primary screen, AK release luminescence, single concentration; C. neoformans lysis, adenylate kinase release luminescence, 4 h; normalised: neutral wells 0, clomiphene wells 100; lysis activity, % at 15 µM; 360,000 compounds, 0.2% hits; AID 651654, 2012;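 active means mean lysis activity across replicates of at least 80%, whatever share of replicates individually reach that level; inactive means mean lysis activity below 80%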
#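 read-out = cell lysis signal | test system = log-phase Cryptococcus neoformans yeast cells | input = cells at 5 × 10^6 per mL | medium = fresh YPD growth medium | signal = luminescent adenylate kinase detection reagent | timing = 4 h at 37 °C static, read 1 h later | dosing = single dose | controls = Clomiphene as positive lysis control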
# * marks the source's active call; other numbers are inactive results; ? = inconclusive; . = no result shown; ! = repeats disagree; [ ] = another dose, or the depositor's remark.
SMILES,HIV Env fusion,GSIS activator,dFosB activator,PAX8 inh HTS,CDK5 inh,Cneo AK release
CC(C)(C)n1nnnc1C(c1cccs1)N(Cc1cccnc1)Cc1ccco1 (stereo not given),53*,.,-10,-15,.,-4
C[C@@H]1CN([C@H](C)CO)C(=O)c2cc(C3=CCCCC3)cnc2O[C@@H]1CN(C)C(=O)CN1CCOCC1,-53[16.7 µM],26,.,.,.,1
CO[C@H]1CN(C)C(=O)c2cc(NC(=O)c3cc(C)on3)ccc2OC[C@@H](C)N(C)C[C@@H]1C,5[16.7 µM],3,.,-7,.,0
C[C@H](CO)N1C[C@H](C)[C@@H](CN(C)S(=O)(=O)c2ccc(Cl)cc2)Oc2ccc(NC(=O)NC3CCCCC3)cc2CC1=O,4[16.7 µM],-4,.,-5,.,-7
COc1ccc(OCC(=O)Nc2ccc3c(c2)nc(CCN2CCN(c4ccccn4)CC2)n3C)cc1,29,7,.,17,.,0
CCCn1c(CC)nc([N+](=O)[O-])c1S(=O)(=O)c1ccccc1,44,.,-8,82*,-3,-2
O=C(Nc1ccccc1)N1C[C@@H]2N[C@H](C1)C2c1ccc(-c2ccccc2)cc1 (stereo not given in full),.,-12,.,-18,.,.
C[C@H]1CN([C@@H](C)CO)S(=O)(=O)c2ccc(-c3ccccc3)cc2O[C@H]1CN(C)Cc1ccccc1,55*[16.7 µM],-9,.,.,.,.
COc1ccc(C(=O)COC(=O)C2CC3CCCC(C2)C3=O)cc1Br (stereo not given),8,58*,-9,.,-3,1
C[C@@H]1CCCCO[C@@H](CN(C)Cc2ccc(Cl)c(Cl)c2)[C@@H](C)CN([C@@H](C)CO)C(=O)c2cc(NC(=O)NC3CCCCC3)ccc2O1,4[16.7 µM],-4,.,53,.,-1
O=C(NC1CCCC1)C(c1ccccc1)n1c(Cc2cc(F)cc(F)c2)nc2ccccc21 (stereo not given),71*,-8,.,-38,.,.
COc1ccc(-c2cc(-c3ccco3)[nH]c(=O)c2C#N)cc1OC,-5,52*,-28,16,-4,1
C[C@H](CO)N1C[C@H](C)[C@@H](CN(C)C(=O)Nc2ccc(C(F)(F)F)cc2)Oc2ccc(NS(C)(=O)=O)cc2CC1=O,3[16.7 µM],-5,.,7,.,-2
Cc1cc2c([nH]c3ccccc32)c2c1OC(C)(C)C=C2,.,-5,-3,.,0,-10
COc1ccccc1S(=O)(=O)N1CC[C@@H]2[C@H]1c1cc(-c3ccc(F)cc3)ccc1N[C@@H]2CO,.,-5,.,19,.,-11
CCOC(=O)C1=C(C(=O)OCC)C2N(Cc3ccc(C#N)cc3)c3ccccc3[C@@]23C[C@@H](C(=O)OC)N(S(=O)(=O)c2c(C)noc2C)C3=N1 (stereo not given in full),-8,.,.,-11,.,.
COC(=O)C1=C(C)N(Cc2cccc(C(F)(F)F)c2)C(=NCc2ccc(C(F)(F)F)cc2)NC1c1ccccc1 (stereo not given),31,501*,.,19,.,.
CC(=O)N(C)C[C@H]1Oc2ncc(C#Cc3ccc(F)cc3)cc2C(=O)N([C@@H](C)CO)C[C@@H]1C,4[16.7 µM],-12,.,-6,.,.
CN1CCN(C(c2ccc(Br)cc2)c2cc(Cl)c3cccnc3c2O)CC1 (stereo not given),-13,-32,29*,40,3,0
C[C@H](CO)N1C[C@H](C)[C@@H](CN(C)Cc2ccc(-c3ccccc3)cc2)Oc2ccc(NS(=O)(=O)c3ccccc3)cc2CC1=O,-34[16.7 µM],0,.,80*,.,-1
C[C@@H]1CN([C@@H](C)CO)C(=O)c2cc(NC(=O)C3CCCCC3)ccc2O[C@@H](C)CCCCO[C@@H]1CN(C)C(=O)NC1CCCCC1,-14[16.7 µM],-10,.,10,.,97*
C/C=C/c1ccc([C@@H]2[C@@H](CO)N(C(=O)C3CCOCC3)C23CN(C(=O)NC(C)C)C3)cc1,.,5,.,4,.,.
C[C@H]1CN([C@@H](C)CO)C(=O)c2cc(NC(=O)Nc3ccc(C(F)(F)F)cc3)ccc2O[C@H]1CN(C)Cc1ccc(-c2ccccc2)cc1,10[16.7 µM],11,.,.,.,-3
CCOC(=O)c1c(-c2ccc(C)o2)csc1NC(=O)CSc1nnc(C)s1,2,.,-1,.,-2,-2
COc1ccc(/C=N/Nc2cc(C)nc3ccc(Br)cc23)cc1,-14,5,62*,95*,0,-3
SMILES,HIV Env fusion,GSIS activator,dFosB activator,PAX8 inh HTS,CDK5 inh,Cneo AK release
Oc1ccccc1-c1cc(C(F)(F)C(F)F)nc(-c2ccccc2)n1,-37,112*,-4,.,0,0
C[C@@H]1CN([C@H](C)CO)C(=O)c2cc(C3=CCCC3)cnc2O[C@H]1CN(C)C(=O)Nc1cccc(F)c1,4[16.7 µM],-18,.,11,.,37
Cc1ccc(NC(=O)Cc2cc(C(=O)O)c3ccccc3n2)c(C)c1,19,-5,-4,70*,-1,.
C[C@@H]1CCCCO[C@H](CN(C)Cc2ccccc2)[C@H](C)CN([C@@H](C)CO)C(=O)c2cc(NS(=O)(=O)c3cccs3)ccc2O1,4[16.7 µM],8,.,-20,.,86*
CC(C)NC(=O)Nc1ccc2c(c1)C(=O)N([C@H](C)CO)C[C@@H](C)[C@@H](CN(C)C(=O)CCC(F)(F)F)OCCCC[C@@H](C)O2,79*[16.7 µM],25,.,6,.,0
Cc1cc(NC(=O)CS(=O)(=O)c2cn(Cc3cccc(Br)c3)c3ccccc23)no1,44,-8,.,1,.,5
CC[n+]1c(C=C2C=C(C)OC(C)=C2)sc2ccccc21,26,-31,8,85*,2,.
COC(=O)C1=C(C)N(Cc2cccc(C(F)(F)F)c2)C(=NCc2ccc(C(F)(F)F)cc2)NC1c1ccc(Cl)cc1 (stereo not given),?,.,.,12,.,.
O=C(C[C@H]1C[C@H]2c3cc(NC(=O)CC4CC4)ccc3O[C@H]2[C@@H](CO)O1)NCCN1CCCCC1,2[16.7 µM],-16,.,-21,.,-3
COc1ccc(CN(C)C[C@H]2Oc3ccc(NS(C)(=O)=O)cc3CC(=O)N([C@@H](C)CO)C[C@H]2C)cc1,-43[16.7 µM],3,.,15,.,81*
COc1ccccc1-c1ccc2c(c1)C(C)(Cc1cccc(C#N)c1)C(=O)N2 (stereo not given),101*,-16,.,2,.,1
COc1cc(/C=N\NC(=O)c2ccc(-c3ccccc3)cc2)cc(OC)c1O,.,13,6,75*,-2,-3
Cc1cccc(Nc2nc(N)c([N+](=O)[O-])c(NCc3ccccc3)n2)c1,19,5,39*,53,-1,0
